The record followed here is ChEMBL document CHEMBL1130410, “19-nor-10-azasteroids: a novel class of inhibitors for human steroid 5alpha-reductases 1 and 2” (J Med Chem, 1997).

Values joined by “and” are separate entries in the source; they are usually repeats but may differ in a detail not shown here. Equal values may be shown once. A value given as a limit tells only on which side of the number the result lay.

The target in assay [1] is T1, 3-oxo-5-alpha-steroid 4-dehydrogenase 2 (Homo sapiens, UniProt P31213).
T1 sequence (P31213 whole entry): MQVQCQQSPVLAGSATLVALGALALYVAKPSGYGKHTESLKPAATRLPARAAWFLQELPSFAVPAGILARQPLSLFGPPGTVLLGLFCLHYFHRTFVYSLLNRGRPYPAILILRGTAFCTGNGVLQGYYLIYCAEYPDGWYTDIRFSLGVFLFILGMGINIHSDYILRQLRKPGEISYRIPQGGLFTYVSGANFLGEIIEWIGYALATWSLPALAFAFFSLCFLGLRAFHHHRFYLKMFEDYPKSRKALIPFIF
Description: Inhibition against 5 alpha R-2 in human prostate homogenate relative to finasteride. It counts as tissue-based, Prostate gland.

The target in assay [2] is T2, 3-oxo-5-alpha-steroid 4-dehydrogenase 1 (Homo sapiens, UniProt P18405).
T2 sequence (P18405 whole entry): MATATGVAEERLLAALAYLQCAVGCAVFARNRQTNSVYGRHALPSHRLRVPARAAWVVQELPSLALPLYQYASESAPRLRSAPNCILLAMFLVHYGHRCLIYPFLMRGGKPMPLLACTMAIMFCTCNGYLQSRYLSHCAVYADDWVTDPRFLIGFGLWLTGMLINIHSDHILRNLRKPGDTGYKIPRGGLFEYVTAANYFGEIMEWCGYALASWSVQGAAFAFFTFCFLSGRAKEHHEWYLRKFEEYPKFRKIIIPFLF
Description: (§1) Inhibitory activity against human 5-alpha Reductase-1 expressed in DU-145 cells. It is filed as cell-based. In a few lines: (§2)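 DU-145 cells (passage 60–90) were plated at 100 000 cells/well and left to adhere for 24 h. Inhibitors were prepared in ethanol, diluted in phenol-red-free MEM and tested at five doses, 10⁻⁹–10⁻⁵ M, with 5 nM [3H]androstenedione. After 6 h at 37 °C in 5% CO2, the medium was extracted with ethyl acetate and analysed by TLC and scintillation.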

Assay [3] deals with T1, 3-oxo-5-alpha-steroid 4-dehydrogenase 2. Description: Inhibitory activity against 5-alpha Reductase-2 on human prostate homogenates from surgically derived benign hyperplastic tissue. It counts as tissue-based, Prostate gland. The essentials: (§3)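 Benign hyperplastic human prostate tissue, stored at -80 °C, was homogenized near 0 °C in 50 mM TRIS pH 7.4 with salts, nicotinamide and sucrose, spun at 200g, and the combined supernatants were used. Homogenate (0.1 mg protein) was incubated with 30 nM testosterone (9% [3H]) and 0.3 mM NADPH for 30 min at 37 °C, with the inhibitor added alongside the substrate. Inhibitor range was 10⁻¹⁰–10⁻⁵ M. DHT conversion was read by TLC and scintillation, in duplicate.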

The target of assay [4] is 3-oxo-5-alpha-steroid 4-dehydrogenase 1 (Homo sapiens, UniProt P18405). Described as §1. It counts as cell-based. In a few lines:
as §2
This is another data set of the same source.

Assay [5] addresses T1, 3-oxo-5-alpha-steroid 4-dehydrogenase 2. Description: Inhibition against 5 alpha R-2 in human prostate homogenate compared with finasteride in experiment 2. It is filed as tissue-based, Prostate gland. In a few lines: as §3
The target is the same in assay [6]. Description: TInhibitory activity against 5-alpha Reductase-2 on human prostate homogenates from surgically derived benign hyperplastic tissue in experiment 2. It counts as tissue-based, Prostate gland. In a few lines:
as §3

The target is the same in assay [7]. Description: Tested against 5 alpha R-2 on human prostate homogenate from surgically derived benign hyperplastic tissue in experiment 1. It counts as tissue-based, Prostate gland. The essentials:
as §3

The target is the same in assay [8]. Description: Tested against 5 alpha R-2 on human prostate homogenate from surgically derived benign hyperplastic tissue in experiment 2. It is filed as tissue-based, Prostate gland. In a few lines:
as §3

Assay [9] shares this target. Description: Tested against 5 alpha R-2 on human prostate homogenate from surgically derived benign hyperplastic tissue in experiment 3. It is filed as tissue-based, Prostate gland. The essentials:
as §3

For assay [10] the target is unchanged. Description: Inhibition against 5 alpha R-2 in human prostate homogenate compared with finasteride in experiment 3. It is filed as tissue-based, Prostate gland. In a few lines: as §3
For assay [11] the target is unchanged. Description: Inhibitory activity against 5-alpha Reductase-2 on human prostate homogenates from surgically derived benign hyperplastic tissue in experiment 1. It is filed as tissue-based, Prostate gland. The essentials: as §3
Assay [12] shares this target. Description: Inhibition against 5 alpha R-2 in human prostate homogenate compared with finasteride in experiment 1. It is filed as tissue-based, Prostate gland. The essentials:
as §3

As usually defined, the IC50 is the concentration at which inhibition is half-maximal.

Consider `C[C@]12CC=C3C4=C(CCC3[C@@H]1CCC2=O)NCCC4=O.C[C@]12CCC3=C(CCC4=C3C(=O)CCN4)[C@@H]1CCC2=O` (stereo in doubt; 27b), for which, in assay [1], the IC50 turned out to be 3.8 nM.
Turning to `C[C@]12CC[C@H]3[C@@H](CCC4=CC(=O)CCN43)[C@@H]1CCC2=O`, the results for the IC50 in assay [1], in [2] and in assay [3] were 3.5 nM, 299 nM and 4400 nM, respectively.
Take `C[C@]12CC=C3C4=C(CCC3[C@@H]1CCC2=O)NCCC4=O.C[C@]12CCC3=C(CCC4=C3C(=O)CCN4)[C@@H]1CCC2=O` (stereo in doubt; 27c): the IC50 in assay [1] is 6.1 nM; in [2], more than 100000 nM; in [3], more than 100000 nM.
For `C[C@]12CC=C3[C@@H](CCC4=CC(=O)CCN43)C1CCC2=O.C[C@]12CCC3=C(CCC4=CC(=O)CCN43)C1CCC2=O` (stereo in doubt; 4a:4b(5:1)), the values for the IC50 in assay [1], in assay [2] and in assay [3] were 4.1 nM, 263 nM and 4600 nM, respectively.
With `C[C@]12CC[C@H]3[C@@H](CCC4CC(=O)C=CN43)[C@@H]1CCC2=O` (some centres not stated), the half-maximal inhibitory concentration (IC50) in [1] turned out to be 2.4 nM; in [3], 46000 nM.
Turning to `CC(C)(C)NC(=O)[C@H]1CC[C@H]2[C@@H]3CCC4=CC(=O)CCN4[C@H]3CC[C@]12C`, the IC50 in assay [1] is 5.5 nM; in assay [2], 1130 nM; in [3] it was 460 nM.
Consider `CC(C)(C)NC(=O)[C@H]1CC[C@H]2[C@@H]3CC[C@H]4NC(=O)C=C[C@]4(C)[C@H]3CC[C@]12C` [FINASTERIDE], for which the IC50 in [4] was 42 nM; in assay [3], 3 nM.
`C[C@]12CC[C@H]3[C@@H](CC[C@H]4CC(=O)CCN43)[C@@H]1CCC2=O`: the IC50 in assay [1] was 2.9 nM; in assay [2] it was more than 100000 nM; in [3] it was more than 100000 nM.
On to `C[C@]12CC=C3[C@@H](CCC4=CC(=O)CCN43)C1CCC2=O.C[C@]12CCC3=C(CCC4=CC(=O)CCN43)C1CCC2=O` (stereo in doubt; 4a), for which the IC50 in assay [1] was 3.4 nM.
Regarding `CC(C)(C)NC(=O)[C@H]1CC[C@H]2C3=C(CC[C@]12C)N1CCC(=O)C=C1CC3.CC(C)(C)NC(=O)[C@H]1CC[C@H]2C3CCC4=CC(=O)CCN4C3=CC[C@]12C` (some centres not stated), the IC50 is 5.7 nM and 3.1 nM in assay [5]; 122 nM in assay [6]; 10.2 nM in assay [7]; 7.3 nM in assay [8]; 150 nM in assay [9]; 127 nM in assay [2]. Further, the IC50 is 4.3 nM in assay [10]; 37 nM in [11]; 2.2 nM and 3.4 nM in assay [12].
For `C=CC(=O)/C=C1/CCC2=C(CC[C@]3(C)C(=O)CC[C@@H]23)N1.C=CC(=O)/C=C1/CCC2C(=CC[C@]3(C)C(=O)CC[C@@H]23)N1` (some centres not stated), the IC50 in [1] is 6.1 nM; in assay [3], more than 100000 nM.
For `C[C@]12CC[C@H]3[C@@H](CCC4=CC(=O)CCN43)[C@@H]1CC[C@@H]2O`, the IC50 in assay [1] amounted to 2.7 nM; in [2] it was 409 nM; in [3] it was 4200 nM.
As to `C[C@]12CC=C3[C@@H](CCC4=CC(=O)CCN43)C1CC[C@@H]2O.C[C@]12CCC3=C(CCC4=CC(=O)CCN43)C1CC[C@@H]2O` (some centres not stated), the IC50 was determined as 3 nM in [1] and 2900 nM in assay [3].
